Assay results taken from ChEMBL document CHEMBL1156652, “Antiurolithic effect of lupeol and lupeol linoleate in experimental hyperoxaluria” (J Nat Prod, 2008).
Activity calls are given as the source filed them.

Assays:
Rattus norvegicus [1] = assay: Increase in catalase activity in kidney of ethylene glycol-induced hyperoxaluria Wistar rat model assessed per mg of protein at 50 mg/kg/day, po for 28 days; format: functional
Outline: (§1)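 Ethylene glycol-hyperoxaluric male Wistar rats (0.75% in drinking water, 28 days), co-dosed orally at 50 mg/kg body wt/day. Kidney homogenate, 10% in 0.01 M Tris-HCl pH 7.4. SOD unit defined as 50% inhibition of pyrogallol autoxidation; CAT as µmol H2O2 utilized/min. GSH, vitamins C and E as µg/mg protein. Mean ± SEM, 6 rats/group.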

Rattus norvegicus [2] = assay: Reduction of glycolic acid oxidase activity in liver of ethylene glycol-induced hyperoxaluria Wistar rat model assessed per mg of protein at 50 mg/kg/day, po for 28 days; format: functional
Outline: (§2)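 Hyperoxaluria produced with 0.75% ethylene glycol in drinking water for 28 days, with concurrent oral dosing at 50 mg/kg body wt/day. Liver and kidney homogenized 10% in ice-cold 0.01 M Tris-HCl pH 7.4. LDH assayed with glyoxylate as substrate; GAO and XO by published methods. Mean ± SEM, 6 rats/group.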

Rattus norvegicus [3] = assay: Effect on glycolic acid oxidase activity in liver of Wistar rat assessed per mg of protein at 50 mg/kg/day, po for 28 days; format: functional
Outline: (§3)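 Normal male Wistar rats, no ethylene glycol, given oral dosing at 50 mg/kg body wt/day for 28 days. Liver and kidney homogenized 10% in ice-cold 0.01 M Tris-HCl pH 7.4. LDH assayed with glyoxylate as substrate; GAO and XO by published methods. Mean ± SEM, 6 rats/group.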

Rattus norvegicus [4] = assay: Effect on superoxide dismutase activity in kidney of Wistar rat assessed per mg of protein at 50 mg/kg/day, po for 28 days; format: functional
Outline: (§4)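 Normal male Wistar rats, no ethylene glycol, dosed orally at 50 mg/kg body wt/day for 28 days. Kidney homogenate, 10% in 0.01 M Tris-HCl pH 7.4. SOD unit defined as 50% inhibition of pyrogallol autoxidation; CAT as µmol H2O2 utilized/min. GSH, vitamins C and E as µg/mg protein. Protein by Lowry. Mean ± SEM, 6 rats/group.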

Rattus norvegicus [5] = assay: Effect on xanthine oxidase activity in kidney of Wistar rat assessed per mg of protein at 50 mg/kg/day, po for 28 days; format: functional; outline: as §3
Rattus norvegicus [6] = assay: Reduction of lactate dehydrogenase activity in liver of ethylene glycol-induced hyperoxaluria Wistar rat model assessed per mg of protein at 50 mg/kg/day, po for 28 days; format: functional; outline: as §2
Rattus norvegicus [7] = assay: Renoprotective effect in ethylene glycol-hyperoxaluria Wistar rat model assessed as increase in renal alkaline phosphatase activity per mg of protein at 50 mg/kg/day, po for 28 days; format: functional
Outline: (§5)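 Ethylene glycol given at 0.75% in drinking water for 28 days to male Wistar rats, with concurrent oral dosing at 50 mg/kg body wt/day. Kidney homogenate in 0.01 M Tris-HCl pH 7.4. ALP read as phenol liberated from disodium phenyl phosphate, Folin colour at alkaline pH; γ-GT as p-nitroaniline liberated/min/mg protein. Mean ± SEM, 6 rats/group.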

Rattus norvegicus [8] = assay: Effect on glutathione peroxidase activity in kidney of Wistar rat assessed per mg of protein at 50 mg/kg/day, po for 28 days; format: functional; outline: as §4
Rattus norvegicus [9] = assay: Reduction in ascorbate-induced lipid peroxidation levels in kidney of ethylene glycol-induced hyperoxaluria Wistar rat model assessed as malondialdehyde release per mg of protein at 50 mg/kg/day, po for 28 days; format: functional
Outline: (§6)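 Male Wistar rats given 0.75% ethylene glycol in drinking water for 28 days, with drug orally at 50 mg/kg body wt/day throughout. Kidney homogenized 10% in ice-cold 0.01 M Tris-HCl, pH 7.4. Lipid peroxidation read as malondialdehyde released, with 10 mM ferrous sulfate or 0.2 mM ascorbate as inducer. Mean ± SEM, 6 rats/group.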

Rattus norvegicus [10] = assay: Effect on ascorbate-induced lipid peroxidation levels in kidney of Wistar rat assessed as malondialdehyde release per mg of protein at 50 mg/kg/day, po for 28 days; format: functional
Outline: (§7)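 Normal male Wistar rats (120 ± 20 g), no ethylene glycol, given drug orally at 50 mg/kg body wt/day for 28 days. Kidney homogenized 10% in ice-cold 0.01 M Tris-HCl, pH 7.4. Lipid peroxidation read as malondialdehyde released, with 10 mM ferrous sulfate or 0.2 mM ascorbate as inducer. Mean ± SEM, 6 rats/group.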

Rattus norvegicus [11] = assay: Increase in glutathione peroxidase activity in kidney of ethylene glycol-induced hyperoxaluria Wistar rat model assessed per mg of protein at 50 mg/kg/day, po for 28 days; format: functional; outline: as §1
Rattus norvegicus [12] = assay: Increase in superoxide dismutase activity in kidney of ethylene glycol-induced hyperoxaluria Wistar rat model assessed per mg of protein at 50 mg/kg/day, po for 28 days; format: functional; outline: as §1
Rattus norvegicus [13] = assay: Nephrotoxicity in Wistar rat at 50 mg/kg/day, po for 28 days; format: toxicity, organism-based; set-up: route oral; details: in vivo, 672 h
Outline: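 Male Wistar rats (120 ± 20 g), six per group, dosed orally once daily for 28 days, alone or alongside 0.75% ethylene glycol in drinking water to induce hyperoxaluria. After decapitation, kidneys were homogenized (10%) in ice-cold 0.01 M Tris-HCl pH 7.4 for ALP and γ-GT assays, or formalin-fixed, H&E-stained and examined by light microscopy. Data reported as mean ± SEM.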

Rattus norvegicus [14] = assay: Effect on ferrous sulfate-induced lipid peroxidation levels in kidney of Wistar rat assessed as malondialdehyde release per mg of protein at 50 mg/kg/day, po for 28 days; format: functional; outline: as §7
Rattus norvegicus [15] = assay: Increase in vitamin E level in kidney of ethylene glycol-induced hyperoxaluria Wistar rat model assessed per mg of protein at 50 mg/kg/day, po for 28 days; format: functional; outline: as §1
Rattus norvegicus [16] = assay: Reduction of xanthine oxidase activity in kidney of ethylene glycol-induced hyperoxaluria Wistar rat model assessed per mg of protein at 50 mg/kg/day, po for 28 days; format: functional; outline: as §2
Rattus norvegicus [17] = assay: Effect on glutathione level in kidney of Wistar rat assessed per mg of protein at 50 mg/kg/day, po for 28 days; format: functional; outline: as §4
Rattus norvegicus [18] = assay: Effect on catalase activity in kidney of Wistar rat assessed per mg of protein at 50 mg/kg/day, po for 28 days; format: functional; outline: as §4
Rattus norvegicus [19] = assay: Increase in vitamin C level in kidney of ethylene glycol-induced hyperoxaluria Wistar rat model assessed per mg of protein at 50 mg/kg/day, po for 28 days; format: functional; outline: as §1
Rattus norvegicus [20] = assay: Effect on lactate dehydrogenase activity in liver of Wistar rat assessed per mg of protein at 50 mg/kg/day, po for 28 days; format: functional; outline: as §3
Rattus norvegicus [21] = assay: Reduction of lactate dehydrogenase activity in kidney of ethylene glycol-induced hyperoxaluria Wistar rat model assessed per mg of protein at 50 mg/kg/day, po for 28 days; format: functional; outline: as §2
Rattus norvegicus [22] = assay: Effect on vitamin C level in kidney of Wistar rat assessed per mg of protein at 50 mg/kg/day, po for 28 days; format: functional; outline: as §4
Rattus norvegicus [23] = assay: Effect on lactate dehydrogenase activity in kidney of Wistar rat assessed per mg of protein at 50 mg/kg/day, po for 28 days; format: functional; outline: as §3
Rattus norvegicus [24] = assay: Effect on vitamin E level in kidney of Wistar rat assessed per mg of protein at 50 mg/kg/day, po for 28 days; format: functional; outline: as §4
Rattus norvegicus [25] = assay: Renoprotective effect in ethylene glycol-hyperoxaluria Wistar rat model assessed as increase in renal gamma glutamyl transferase activity mg of protein at 50 mg/kg/day, po for 28 days; format: functional; outline: as §5
Rattus norvegicus [26] = assay: Effect on renal alkaline phosphatase activity in Wistar rat assessed per mg of protein at 50 mg/kg/day, po for 28 days; format: functional
Outline: (§8)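 Normal male Wistar rats, no ethylene glycol, dosed orally at 50 mg/kg body wt/day for 28 days. Kidney homogenate in 0.01 M Tris-HCl pH 7.4. ALP read as phenol liberated from disodium phenyl phosphate, Folin colour at alkaline pH; γ-GT as p-nitroaniline liberated/min/mg protein. Mean ± SEM, 6 rats/group.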

Rattus norvegicus [27] = assay: Increase in glutathione level in kidney of ethylene glycol-induced hyperoxaluria Wistar rat model assessed per mg of protein at 50 mg/kg/day, po for 28 days; format: functional; outline: as §1
Rattus norvegicus [28] = assay: Reduction in ferrous sulfate-induced lipid peroxidation levels in kidney of ethylene glycol-induced hyperoxaluria Wistar rat model assessed as malondialdehyde release per mg of protein at 50 mg/kg/day, po for 28 days; format: functional; outline: as §6
Rattus norvegicus [29] = assay: Protective effect in kidney of ethylene glycol-induced hyperoxaluria Wistar rat model assessed as normal glomerulus/tubule at 50 mg/kg/day, po for 28 days; format: functional, organism-based
Outline: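 Hyperoxaluria induced with 0.75% ethylene glycol in drinking water for 28 days, with concurrent oral dosing at 50 mg/kg body wt/day. Kidney portions fixed in 10% formalin, stained with hematoxylin and eosin, and examined by light microscopy for glomeruli, tubules, crystal deposits and infiltration.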

Rattus norvegicus [30] = assay: Reduction of xanthine oxidase activity in liver of ethylene glycol-induced hyperoxaluria Wistar rat model assessed per mg of protein at 50 mg/kg/day, po for 28 days; format: functional; outline: as §2
Rattus norvegicus [31] = assay: Effect on xanthine oxidase activity in liver of Wistar rat assessed per mg of protein at 50 mg/kg/day, po for 28 days; format: functional; outline: as §3
Rattus norvegicus [32] = assay: Effect on renal gamma glutamyl transferase activity in Wistar rat assessed mg of protein at 50 mg/kg/day, po for 28 days; format: functional; outline: as §8

Row | Compound | Activity (Rattus norvegicus [1]) [µmol/min] | Activity (Rattus norvegicus [2]) [nmol] | Activity (Rattus norvegicus [3]) [nmol] | Activity (Rattus norvegicus [4]) | Activity (Rattus norvegicus [5]) | Activity (Rattus norvegicus [6]) | Activity (Rattus norvegicus [7]) [µmol/min] | Activity (Rattus norvegicus [8]) [µg/min] | Activity (Rattus norvegicus [9]) [nmol] | Activity (Rattus norvegicus [10]) [nmol] | Activity (Rattus norvegicus [11]) [µg/min] | Activity (Rattus norvegicus [12]) | Activity (Rattus norvegicus [13]) | Activity (Rattus norvegicus [14]) [nmol] | Activity (Rattus norvegicus [15]) [µg] | Activity (Rattus norvegicus [16]) | Activity (Rattus norvegicus [17]) [µg] | Activity (Rattus norvegicus [18]) [µmol/min] | Activity (Rattus norvegicus [19]) [µg] | Activity (Rattus norvegicus [20]) | also measured
1 | C=C(C)[C@@H]1CC[C@]2(C)CC[C@]3(C)[C@H](CC[C@@H]4[C@@]5(C)CC[C@H](O)C(C)(C)[C@@H]5CC[C@]43C)[C@@H]12 [LUPEOL] | 141.6 | 3.61 | 2.77 | 5.04 | 0.93 | 2.42 | 1.53 | 8.31 | 5.11 | 4.5 | 7.11 | 4.67 | Non-toxic | 12.14 | 0.91 | 1.09 | 4.75 | 164.2 | 1.6 | 2.35 | Activity (Rattus norvegicus [21]): 2.41; Activity (Rattus norvegicus [22]): 1.86 µg; Activity (Rattus norvegicus [23]): 2.05; Activity (Rattus norvegicus [24]): 1.04 µg; Activity (Rattus norvegicus [25]): 8.28 nmol/min; Activity (Rattus norvegicus [26]): 1.72 µmol/min; Activity (Rattus norvegicus [27]): 4.27 µg; Activity (Rattus norvegicus [28]): 15.11 nmol; Activity (Rattus norvegicus [29]): Active; Activity (Rattus norvegicus [30]): 1.54; Activity (Rattus norvegicus [31]): 1.31; Activity (Rattus norvegicus [32]): 8.73 nmol/min
2 | C=C(C)[C@@H]1CC[C@]2(C)CC[C@]3(C)C(CC[C@@H]4[C@@]5(C)CC[C@H](OC(=O)CCCCCCC/C=C/C/C=C/CCCCC)C(C)(C)[C@@H]5CC[C@]43C)[C@@H]12 (some centres undefined) [LUPEOL LINOLEATE] | 155.3 | 3.12 | 2.75 | 5 | 0.9 | 2.39 | 1.65 | 8.32 | 4.95 | 4.45 | 8.01 | 4.82 | Non-toxic | 12.2 | 0.97 | 0.97 | 4.76 | 164.9 | 1.74 | 2.33 | Activity (Rattus norvegicus [21]): 2.26; Activity (Rattus norvegicus [22]): 1.89 µg; Activity (Rattus norvegicus [23]): 2.01; Activity (Rattus norvegicus [24]): 1.06 µg; Activity (Rattus norvegicus [25]): 8.62 nmol/min; Activity (Rattus norvegicus [26]): 1.68 µmol/min; Activity (Rattus norvegicus [27]): 4.59 µg; Activity (Rattus norvegicus [28]): 13.38 nmol; Activity (Rattus norvegicus [29]): Active; Activity (Rattus norvegicus [30]): 1.39; Activity (Rattus norvegicus [31]): 1.28; Activity (Rattus norvegicus [32]): 8.79 nmol/min
